Bioassay records deposited in PubChem BioAssay by several laboratories.
NS3 helicase inh – HCV NS3 helicase inhibition. NS3 helicase DNA unwinding, Cy5 molecular beacon fluorescence. inhibition, % at 10.9 µM. 290,000 compounds, 0.56% hits. AID 1800;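 active = inhibition above the mean of all tested compounds plus 3 SD, set per campaign, cut at about 35% in these data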;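 also: 0% = DMSO wells and 100% = thioflavine S control wells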
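Test system: hepatitis C virus NS3 helicase domain fragment enzyme. Also added: annealed dual-labelled DNA beacon duplex, ATP-started. Timing: 60 min unwinding reaction at 25 °C after ATP addition. Technique: Cy5 fluorescence. Measure: % inhibition of unwinding.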
GRK2 inh – inhibitors of human GRK2 displacing RNA aptamer; P25098; inhibition of aptamer binding, % at 10 µM; 330,000 compounds, 0.59% hits; AID 488847; bead flow cytometry, FAM-aptamer displacement from GRK2;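 active = inhibition of aptamer binding above 40%, roughly 3 SD of noise, on plates passing a quality check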;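 also: median bead fluorescence of bound FAM aptamer so fluorescent compounds give negative values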
Target sequence (P25098 whole entry, looked up): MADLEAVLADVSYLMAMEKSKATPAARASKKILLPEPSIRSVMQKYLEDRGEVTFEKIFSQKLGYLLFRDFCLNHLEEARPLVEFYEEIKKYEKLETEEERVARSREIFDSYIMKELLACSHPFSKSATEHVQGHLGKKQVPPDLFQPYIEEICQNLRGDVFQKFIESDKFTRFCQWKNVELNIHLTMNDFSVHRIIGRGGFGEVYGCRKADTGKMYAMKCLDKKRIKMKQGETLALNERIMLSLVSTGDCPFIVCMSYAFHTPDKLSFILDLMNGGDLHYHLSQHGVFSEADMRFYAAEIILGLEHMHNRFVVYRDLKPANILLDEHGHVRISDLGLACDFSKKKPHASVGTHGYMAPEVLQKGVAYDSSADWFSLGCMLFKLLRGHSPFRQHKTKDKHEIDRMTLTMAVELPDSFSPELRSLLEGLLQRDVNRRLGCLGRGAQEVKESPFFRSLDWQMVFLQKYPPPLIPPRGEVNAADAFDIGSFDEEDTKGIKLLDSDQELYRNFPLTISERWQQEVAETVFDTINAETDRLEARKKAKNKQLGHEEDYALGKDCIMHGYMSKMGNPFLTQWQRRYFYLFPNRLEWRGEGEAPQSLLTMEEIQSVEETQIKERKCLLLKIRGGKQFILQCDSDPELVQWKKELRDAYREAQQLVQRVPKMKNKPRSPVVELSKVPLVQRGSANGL
core dimer inh – blocks dimerization of HCV core protein; TR-FRET GST/Flag-core106 dimerization, 1536-well; inhibition, % at 5 µM; 300,000 compounds, 0.33% hits;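 active = inhibition above the mean of all tested compounds plus 3 SD, set per screening campaign, cut at about 45% in these data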
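Assay system: GST-tagged and Flag-tagged HCV core protein residues 1-106 / Times: compound-protein-antibody incubation 4 h at 22.5 °C / Signal: time-resolved FRET, ex 340 nm, em 617 and 671 nm / Evaluation: % inhibition based on acceptor/donor emission ratio / Benchmarks: wells lacking GST-core106 and wells with excess unlabelled core106 / Repeats: singlicate, one well per compound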
DAGLB inh – blocks human DAGLB lipase activity. 340,000 compounds, 0.059% hits. Q8NCG7. HEK293T DAGLB membrane lysate, EnzChek fluorogenic substrate. inhibition, % at 5.17 µM. AID 504411; in the data active = inhibition above about 34%;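 also: 0% = enzyme with vehicle and 100% = wells lacking enzyme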
FID counter – counter-screen for HCV NS3 helicase inhibitors: DNA intercalator displacement. inhibition, % at 7.9 µM. DNA fluorescent intercalator displacement, fluorescence. 290,000 compounds, 0.17% hits. AID 1845; in the data active = inhibition above about 37%;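 also: 0% = vehicle and 100% = reference compound; higher means more ethidium bromide displaced from hairpin DNA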
GPR7 antag – antagonists of human GPR7 (neuropeptides B/W receptor 1); inhibition, % at 4.4 µM; P48145; 290,000 compounds, 1.1% hits; GPR7-expressing cells, fluorescence antagonist assay; in the data active = inhibition above about 16%, passing the limit was not always enough;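 also: cells stimulated with the agonist NPW; 0% = agonist with vehicle and 100% = vehicle without agonist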
GPR7 antag cf – confirmation of human GPR7 antagonists. GPR7-expressing cells, calcium fluorescence antagonist mode. AID 1952. 2,400 compounds, 52% hits. inhibition, % at 4.4 µM. shares compounds with GPR7 antag; in the data active = inhibition above about 24%;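 also: stimulated with the GPR7 agonist NPW; 0% = agonist plus vehicle and 100% = vehicle alone without agonist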
MCHR1 antagonist – MCHR1 (human) antagonism in GPR7 counter-screen | shares compounds with GPR7 antag | MCHR1-expressing cells, fluorescence antagonist assay | inhibition, % at 4.4 µM | AID 2148 | 2,400 compounds, 62% hits; in the data active = inhibition above about 22%;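 also: 0% = vehicle with agonist and 100% = vehicle without agonist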
* hit, by the source's call. Compounds with a hit are over-represented: about 2.2% of the library has one in this group of screens.

What do the screens show for `CNC(=S)N/N=C/c1cn(Cc2c(F)cccc2Cl)c2ccccc12`?
NS3 helicase inh: -15.6; GRK2 inh: 0.0; core dimer inh: 18.4; DAGLB inh: 2.1; FID counter: -14.1; GPR7 antag: 30.3*; GPR7 antag cf: 44.7*; MCHR1 antagonist: 29.8*

Results for O=C(Nc1nc2c(F)cc(F)cc2s1)C1CC1 ?
NS3 helicase inh: -0.4; GRK2 inh: 5.0; core dimer inh: 23.8; DAGLB inh: 0.7; FID counter: -9.2; GPR7 antag: 22.7*; GPR7 antag cf: 19.5; MCHR1 antagonist: 33.8*

What do the screens show for `CC(C)(C)C(=O)/C(C#N)=C/c1cccs1`?
NS3 helicase inh: 1.0; GRK2 inh: 0.0; core dimer inh: -2.5; DAGLB inh: -3.8; FID counter: -2.6; GPR7 antag: -2.0

Results for Cc1ccc2oc(=O)c3cnn(CC(=O)NCCN(C)C)c3c2c1 ?
NS3 helicase inh: 0.5; GRK2 inh: 1.0; core dimer inh: -2.2; DAGLB inh: 0.4; FID counter: 0.0; GPR7 antag: -1.4

Results for CC1CCCCC1NC(=O)CN1C(=O)CSc2cc(S(=O)(=O)N3CCCCCC3)ccc21 (centres undefined) ?
NS3 helicase inh: 8.8; GRK2 inh: 2.0; core dimer inh: 6.9; DAGLB inh: -0.8; FID counter: -42.2; GPR7 antag: 27.7*; GPR7 antag cf: 22.8; MCHR1 antagonist: 17.6

What do the screens show for `CNc1ccccc1C(=O)OCC(=O)c1ccc(F)cc1`?
NS3 helicase inh: -3.9; GRK2 inh: 2.0; core dimer inh: 3.0; DAGLB inh: -0.3; FID counter: -4.1; GPR7 antag: 23.5*; GPR7 antag cf: 7.3; MCHR1 antagonist: 16.3

How did CCCCNC(=O)CNC(=S)N(Cc1ccccc1)Cc1cccs1 do in these assays?
NS3 helicase inh: -1.6; GRK2 inh: 1.0; core dimer inh: 1.8; DAGLB inh: -2.4; FID counter: -15.0; GPR7 antag: -2.8

What do the screens show for `N#CCCN(C(=O)COC(=O)c1cc2ccccc2oc1=O)c1ccccc1`?
GRK2 inh: 0.0; DAGLB inh: -0.2

How did O=C(NS(=O)(=O)Oc1cccc(F)c1)OC[C@@H]1CCCN2CCCCC12 (some centres undefined) do in these assays?
NS3 helicase inh: 22.4; GRK2 inh: 0.0; core dimer inh: -4.5; DAGLB inh: -0.2; FID counter: -5.8; GPR7 antag: 22.6*; GPR7 antag cf: -10.7; MCHR1 antagonist: 9.9

What do the screens show for `Cc1cccc(NC(=O)Cn2nc(-c3ccco3)ccc2=O)c1C`?
NS3 helicase inh: 18.0; GRK2 inh: 2.0; core dimer inh: -14.6; DAGLB inh: -2.3; FID counter: -23.9; GPR7 antag: -5.2

Results for O=[N+]([O-])c1ccc(COc2cccc(CN3CCOCC3)c2)cc1 ?
DAGLB inh: -0.5

How did COc1ccc(S(=O)(=O)N(Cc2ccccc2)c2ccccc2C(=O)O)cc1 do in these assays?
NS3 helicase inh: -12.6; GRK2 inh: 3.0; core dimer inh: 7.0; DAGLB inh: -2.0; FID counter: -35.9; GPR7 antag: 6.3

How did COc1cc(C=O)cc(Cl)c1OC(=O)N1CCOCC1 do in these assays?
NS3 helicase inh: 9.9; GRK2 inh: 0.0; core dimer inh: -0.4; DAGLB inh: 0.6; FID counter: 0.8; GPR7 antag: -2.3

What do the screens show for `Cc1cccn2c(CN[C@@H]3CCCC[C@H]3c3ccccc3)c(C(=O)N3CCOCC3)nc12`?
NS3 helicase inh: -7.0; GRK2 inh: 0.0; core dimer inh: 3.7; DAGLB inh: 3.4; FID counter: 5.9; GPR7 antag: 28.9*; GPR7 antag cf: 19.4; MCHR1 antagonist: 25.3*

Results for CCC1Oc2ccc(C)cc2N(CC(=O)NC2CCCCC2)C1=O (centres undefined) ?
NS3 helicase inh: -2.4; GRK2 inh: 0.0; core dimer inh: -20.2; DAGLB inh: -4.6; FID counter: -28.8; GPR7 antag: 31.8*; GPR7 antag cf: 20.1; MCHR1 antagonist: 16.1

Results for O=C(COC(=O)COc1ccccc1[N+](=O)[O-])Nc1ccc2c(c1)OCO2 ?
GRK2 inh: 2.0; DAGLB inh: -2.5

What do the screens show for `O=C(Cn1cc(C(F)(F)F)ccc1=O)NCCc1ccc(Cl)cc1Cl`?
NS3 helicase inh: 8.5; GRK2 inh: 0.0; core dimer inh: 7.5; DAGLB inh: -0.1; FID counter: -7.5; GPR7 antag: -5.0

What do the screens show for `COc1ccccc1N(CC(=O)NC1CCCC1)C(=O)c1oc(C(C)(C)C)cc1C`?
NS3 helicase inh: 0.1; GRK2 inh: 0.0; core dimer inh: 6.3; DAGLB inh: -4.7; FID counter: -41.3; GPR7 antag: 43.6*; GPR7 antag cf: 37.3*; MCHR1 antagonist: 47.7*

How did Cc1cc(C)c(NC(=O)C2CCCN(S(=O)(=O)c3c(C)noc3/C=C/N(C)C)C2)c(C)c1 (centres undefined) do in these assays?
NS3 helicase inh: 13.4; GRK2 inh: 0.0; core dimer inh: 2.4; DAGLB inh: 2.3; FID counter: -33.2; GPR7 antag: -14.5

How did COCCOC(=O)c1c(NC(=O)COC(=O)c2ccc(C)o2)sc(C(N)=O)c1C do in these assays?
GRK2 inh: 0.0; DAGLB inh: -1.7

Results for Cc1cc(Cl)ccc1OCC(=O)N1CCN(c2ncccn2)CC1 ?
NS3 helicase inh: -10.7; GRK2 inh: 1.0; core dimer inh: 1.0; DAGLB inh: 0.3; FID counter: -27.8; GPR7 antag: 24.5*; GPR7 antag cf: -6.4; MCHR1 antagonist: 2.9

How did O=C(COc1ccc(Cl)cc1)Nc1ccc(Cc2ccncc2)cc1 do in these assays?
NS3 helicase inh: -2.6; GRK2 inh: 4.0; core dimer inh: -13.2; DAGLB inh: -3.9; FID counter: -15.8; GPR7 antag: 27.9*; GPR7 antag cf: 32.3*; MCHR1 antagonist: 49.1*

Results for Cc1nc2ccc(S(=O)(=O)Nc3ccccc3C)cc2s1 ?
NS3 helicase inh: 7.7; GRK2 inh: 0.0; core dimer inh: -2.1; DAGLB inh: -1.2; FID counter: -14.4; GPR7 antag: 25.2*; GPR7 antag cf: 9.0; MCHR1 antagonist: 35.0*

What do the screens show for `O=C(CCn1c(=S)[nH]c2ccccc2c1=O)NCCc1ccc(Cl)cc1`?
NS3 helicase inh: 3.3; GRK2 inh: 0.0; core dimer inh: 3.6; DAGLB inh: 1.1; FID counter: -11.4; GPR7 antag: -1.2
